From ChEMBL document CHEMBL1154310, “Stereoselective synthesis and antimicrobial activity of benzofuran-based (1E)-1-(piperidin-1-yl)-N2-arylamidrazones” (2009)
Values after ≈ are worked out from the molar mass of the structure shown. Active and inactive are the calls of the source. No cut-off for these calls is given here.

Assays:
[1] = test system: Aspergillus fumigatus; test: Antifungal activity against Aspergillus fumigatus after 24 to 48 hrs by serial dilution technique; type: functional
Procedure, shortened: (§1)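 MIC by serial dilution: DMSO solutions started at a maximum of 500 and were diluted twofold in succession. Each dilution was inoculated with the test organism, and inhibition zones were measured by agar diffusion.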

[2] = test system: Candida albicans; test: Antifungal activity against Candida albicans after 24 to 48 hrs by serial dilution technique; type: functional; procedure, shortened: as §1
[3] = test system: Candida albicans; test: Antifungal activity against Candida albicans assessed as occurrence of cellular aggregation by microscopy; type: functional, organism-based
Procedure, shortened: (§2)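 Agar cultures exposed to 100 of compound were examined directly by phase-contrast or bright-field microscopy with video-camera image analysis, at ×400 for multicellular and ×1000 for unicellular fungi.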

[4] = test system: Aspergillus fumigatus; test: Ratio of compound to grisofulvin activity against Aspergillus fumigatus at 5 mg/ml after 24 to 48 hrs by agar diffusion technique; type: functional
[5] = test system: Syncephalastrum racemosum; test: Ratio of compound to grisofulvin activity against Syncephalastrum racemosum at 5 mg/ml after 24 to 48 hrs by agar diffusion technique; type: functional
[6] = test system: Candida albicans; test: Antifungal activity against Candida albicans at 5 mg/ml after 24 to 48 hrs by agar diffusion technique; type: functional; conditions: read-out: IZ
Procedure, shortened: (§3)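 Clinical fungal or yeast isolates were seeded on malt extract agar (pH 5.4). 1 cm holes received 100 of test solution at 5 mg/ml in DMSO, with DMSO control holes and griseofulvin as the standard. Plates sat 1 h at 4 °C, then were incubated at 28 °C. Zone diameters were measured at 24–48 h.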

[7] = test system: Candida albicans; test: Ratio of compound to grisofulvin activity against Candida albicans at 5 mg/ml after 24 to 48 hrs by agar diffusion technique; type: functional
[8] = test system: Geotrichum candidum; test: Ratio of compound to grisofulvin activity against Geotrichum candidum at 5 mg/ml after 24 to 48 hrs by agar diffusion technique; type: functional
[9] = test system: Staphylococcus aureus; test: Antibacterial activity against Staphylococcus aureus at 5 mg/ml after 24 to 48 hrs by agar diffusion technique; type: functional; conditions: read-out: IZ
Procedure, shortened: (§4)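 Hole-plate diffusion on nutrient agar (pH 6.2) seeded with clinical bacterial isolates. 1 cm wells were filled with 100 of a 5 mg/ml DMSO solution, with DMSO-only control wells and amoxicilline as the reference. Plates were held at 4 °C for 1 h, then incubated at 37 °C. Inhibition zone diameter was read after 24–48 h.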

[10] = test system: Staphylococcus aureus; test: Ratio of compound to amoxicilline activity against Staphylococcus aureus at 5 mg/ml after 24 to 48 hrs by agar diffusion technique; type: functional
[11] = test system: Bacillus subtilis; test: Ratio of compound to amoxicilline activity against Bacillus subtilis at 5 mg/ml after 24 to 48 hrs by agar diffusion technique; type: functional
[12] = test system: Escherichia coli; test: Antibacterial activity against Escherichia coli at 5 mg/ml after 24 to 48 hrs by agar diffusion technique; type: functional; conditions: read-out: IZ; procedure, shortened: as §4
[13] = test system: Escherichia coli; test: Ratio of compound to amoxicilline activity against Escherichia coli at 5 mg/ml after 24 to 48 hrs by agar diffusion technique; type: functional
[14] = test system: Pseudomonas aeruginosa; test: Ratio of compound to amoxicilline activity against Pseudomonas aeruginosa at 5 mg/ml after 24 to 48 hrs by agar diffusion technique; type: functional
[15] = test system: Syncephalastrum racemosum; test: Antifungal activity against Syncephalastrum racemosum at 5 mg/ml after 24 to 48 hrs by agar diffusion technique; type: functional; conditions: read-out: IZ; procedure, shortened: as §3
[16] = test system: Aspergillus fumigatus; test: Antifungal activity against Aspergillus fumigatus at 5 mg/ml after 24 to 48 hrs by agar diffusion technique; type: functional; conditions: read-out: IZ; procedure, shortened: as §3
[17] = test system: Geotrichum candidum; test: Antifungal activity against Geotrichum candidum at 5 mg/ml after 24 to 48 hrs by agar diffusion technique; type: functional; conditions: read-out: IZ; procedure, shortened: as §3
[18] = test system: Bacillus subtilis; test: Antibacterial activity against Bacillus subtilis at 5 mg/ml after 24 to 48 hrs by agar diffusion technique; type: functional; conditions: read-out: IZ; procedure, shortened: as §4
[19] = test system: Pseudomonas aeruginosa; test: Antibacterial activity against Pseudomonas aeruginosa at 5 mg/ml after 24 to 48 hrs by agar diffusion technique; type: functional; conditions: read-out: IZ; procedure, shortened: as §4
[20] = test system: Staphylococcus aureus; test: Antibacterial activity against Staphylococcus aureus after 24 to 48 hrs by serial dilution technique; type: functional; procedure, shortened: as §1
[21] = test system: Aspergillus fumigatus; test: Antifungal activity against Aspergillus fumigatus assessed as reduction in size of all morphological features by microscopy; type: functional, organism-based; procedure, shortened: as §2
[22] = test system: Aspergillus fumigatus; test: Antifungal activity against Aspergillus fumigatus assessed as appearance of chlamydospore at 100 uL by microscopy; type: functional, organism-based; procedure, shortened: as §2
[23] = test system: Candida albicans; test: Antifungal activity against Candida albicans assessed as appearance of elongated and swollen cells at 100 uL by microscopy; type: functional, organism-based; procedure, shortened: as §2
[24] = test system: Aspergillus fumigatus; test: Antifungal activity against Aspergillus fumigatus assessed as shrinking of cell membrane by transmission electron microscopy; type: functional, organism-based
Procedure, shortened: (§5)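 Treated A. fumigatus and C. albicans were fixed, dehydrated and stained. Ultrastructure was then examined by transmission electron microscopy at 80 kV and 25,000 magnification.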

[25] = test system: Candida albicans; test: Antifungal activity against Candida albicans assessed as shrinking of cell membrane by transmission electron microscopy; type: functional, organism-based; procedure, shortened: as §5
[26] = test system: Aspergillus fumigatus; test: Antifungal activity against Aspergillus fumigatus assessed as distortion of cellular sub-organs by transmission electron microscopy; type: functional, organism-based; procedure, shortened: as §5
[27] = test system: Candida albicans; test: Antifungal activity against Candida albicans assessed as distortion of cellular sub-organs by transmission electron microscopy; type: functional, organism-based; procedure, shortened: as §5
[28] = test system: Aspergillus fumigatus; test: Antifungal activity against Aspergillus fumigatus assessed as aggregation of lysed mitochondria by transmission electron microscopy; type: functional, organism-based; procedure, shortened: as §5
[29] = test system: Candida albicans; test: Antifungal activity against Candida albicans assessed as aggregation of lysed mitochondria by transmission electron microscopy; type: functional, organism-based; procedure, shortened: as §5
[30] = test system: Aspergillus fumigatus; test: Antifungal activity against Aspergillus fumigatus assessed as increase in thickness of hyphal cell wall and cell membrane by transmission electron microscopy; type: functional, organism-based; procedure, shortened: as §5
[31] = test system: Candida albicans; test: Antifungal activity against Candida albicans assessed as increase in thickness of hyphal cell wall and cell membrane by transmission electron microscopy; type: functional, organism-based; procedure, shortened: as §5

SMILES | Ratio [4] | Ratio [5] | zone of inhibition at 5000 µg/mL [6] | Ratio [7] | Ratio [8] | zone of inhibition at 5000 µg/mL [9] | Ratio [10] | Ratio [11] | zone of inhibition at 5000 µg/mL [12] | Ratio [13] | Ratio [14] | zone of inhibition at 5000 µg/mL [15] | zone of inhibition at 5000 µg/mL [16] | zone of inhibition at 5000 µg/mL [18] | also measured
COC1=CC(=O)C[C@@H](C)[C@]12Oc1c(Cl)c(OC)cc(OC)c1C2=O [GRISEOFULVIN] |  |  |  |  |  |  |  |  |  |  |  |  |  |  | MIC [1]: 50 µg/mL (≈ 142 µM); MIC [2]: 75 µg/mL (≈ 213 µM); Activity [3]: Active
C/C=N/NC(=O)c1oc2ccccc2c1C | 0 | 0 | 8 mm | 0.8 | 0 | 16 mm | 0.53 | 0 | 20 mm | 0.71 | 0 |  |  |  | 
CC(=N\NC(=O)c1oc2ccccc2c1C)/C(=N/Nc1ccc([N+](=O)[O-])cc1)NO | 0 | 1.05 | 9 mm | 0.9 | 0 |  | 0 | 0 |  | 0 | 0 | 20 mm |  |  | 
CC1(C)S[C@@H]2[C@H](NC(=O)[C@H](N)c3ccc(O)cc3)C(=O)N2[C@H]1C(=O)O [AMOXICILLIN] | 1 | 1 | 10 mm | 1 | 1 | 30 mm | 1 | 1 | 28 mm | 1 | 1 | 19 mm | 25 mm | 24 mm | zone of inhibition at 5000 µg/mL [17]: 10 mm; zone of inhibition at 5000 µg/mL [19]: 20 mm; MIC [20]: 50 µg/mL (≈ 137 µM)
CC(=N\NC(=O)c1oc2ccccc2c1C)/C(=N/Nc1ccc([N+](=O)[O-])cc1)S(=O)(=O)c1ccccc1 | 0 | 0 | 15 mm | 1.5 | 0 | 8 mm | 0.27 | 0.42 | 6 mm | 0.21 | 0 |  |  | 10 mm | 
COc1ccc(N/N=C(Cl)/C(C)=N/NC(=O)c2oc3ccccc3c2C)cc1 | 0 | 0 | 10 mm | 1 | 0 |  | 0 | 0 |  | 0 | 0 |  |  |  | 
CC(=N\NC(=O)c1oc2ccccc2c1C)/C(Cl)=N/Nc1ccc(C)cc1 | 0 | 0 | 6 mm | 0.6 | 0 |  | 0 | 0.29 |  | 0 | 0 |  |  | 7 mm | 
CC(=N\NC(=O)c1oc2ccccc2c1C)/C(=N/Nc1ccc([N+](=O)[O-])cc1)N1CCCCC1 | 1.28 | 1.16 | 18 mm | 1.8 | 1.2 | 26 mm | 0.87 | 0.83 | 20 mm | 0.71 | 0.35 | 22 mm | 32 mm | 20 mm | zone of inhibition at 5000 µg/mL [17]: 12 mm; zone of inhibition at 5000 µg/mL [19]: 7 mm; MIC [1]: 25 µg/mL (≈ 54.1 µM); MIC [2]: 75 µg/mL (≈ 162 µM); MIC [20]: 75 µg/mL (≈ 162 µM); Activity [21]: Active; Activity [22]: Active; Activity [23]: Active; Activity [24]: Active; Activity [25]: Active; Activity [26]: Active; Activity [27]: Active; Activity [28]: Active; Activity [29]: Active; Activity [30]: Active; Activity [31]: Active
CC(=N\NC(=O)c1oc2ccccc2c1C)/C(Cl)=N/Nc1ccc(Br)cc1 | 0 | 0.26 | 10 mm | 1 | 0 |  | 0 | 0.38 |  | 0 | 0 | 5 mm |  | 9 mm | 
Cc1c(C(=O)N/N=C(/C=C/c2ccc(Cl)cc2)C(=N/Nc2ccc(Br)cc2)\N2CCCCC2)oc2ccccc12 | 0 | 1.05 | 14 mm | 1.4 | 0 | 10 mm | 0.33 | 0.67 | 10 mm | 0.36 | 0 | 20 mm |  | 16 mm | 
CC(=N\NC(=O)c1oc2ccccc2c1C)/C(Cl)=N/Nc1ccc([N+](=O)[O-])cc1 | 0.56 | 0 | 12 mm | 1.2 | 0.5 | 12 mm | 0.4 | 0.25 | 10 mm | 0.36 | 0.25 |  | 14 mm | 6 mm | zone of inhibition at 5000 µg/mL [17]: 5 mm; zone of inhibition at 5000 µg/mL [19]: 5 mm
CC(=N\NC(=O)c1oc2ccccc2c1C)/C(Cl)=N/Nc1ccccc1 | 0 | 0 | 6 mm | 0.6 | 0 |  | 0 | 0 |  | 0 | 0 |  |  |  | 
Cc1c(C(=O)N/N=C/C=C/c2ccccc2)oc2ccccc12 | 0 | 0 | 5 mm | 0.5 | 0 |  | 0 | 0.33 |  | 0 | 0 |  |  | 8 mm | 
CC(=N\NC(=O)c1oc2ccccc2c1C)/C(=N/Nc1ccccc1)N1CCCCC1 | 1.12 | 0.84 | 14 mm | 1.4 | 0 | 15 mm | 0.5 | 0 | 17 mm | 0.61 | 0 | 16 mm | 28 mm |  | 
Cc1c(C(=O)N/N=C(/C=C/c2ccccc2)C(=N/Nc2ccccc2)\N2CCCCC2)oc2ccccc12 | 0.84 | 1 | 15 mm | 1.5 | 0 | 16 mm | 0.53 | 0.63 | 14 mm | 0.5 | 0 | 19 mm | 21 mm | 15 mm | 
Cc1c(C(=O)N/N=C(/C=C/c2ccccc2)C(=N/Nc2ccc([N+](=O)[O-])cc2)\N2CCCCC2)oc2ccccc12 | 0 | 1.1 | 17 mm | 1.7 | 0 |  | 0 | 0 | 8 mm | 0.29 | 0 | 21 mm |  |  | 
